Source: article PMC4832308 (Cancer, 2015)
Converted amounts (≈) assume the structure as drawn. “And” between values parts separate entries of the source, which are not always exact repeats. Identical values can stand only once. Like-named read-outs stand apart in the source and are kept apart here.

Legend:
[1] = test system: solid tumor lines, including breast, glioma, hepatocellular carcinoma (HCC), and non–small cell lung cancer; settings: cited from earlier work
p4EBP1 = assay: blood biomarker analysis by flow cytometry and PK/PD modeling; assay type: in vivo, human
Summary of the method: (§1)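 Sodium-heparin patient whole blood, taken predose and 1.5–5 h postdose: 1 h at 37°C, 15-min anti-IgD plus LPS stimulation, lyse/fix, methanol overnight at −80°C, then CD3/CD14/CD20 and phospho-staining and flow cytometry. Bead-calibrated MFI reported as ERF. Baseline-relative change vs plasma drug (chiral LC-MS) was fitted by a direct inhibitory NONMEM model for EC50: p4EBP1 in T cells, pS6RP in B cells and monocytes.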

[2] = test system: U87 glioblastoma multiforme; settings: cited from earlier work
pS6RP = assay: blood biomarker analysis by flow cytometry and PK/PD modeling; assay type: in vivo, human; settings: for EC50: Homo sapiens, read-out: EC50 for pS6RP inhibition
Summary of the method: as §1

Ki67 = assay: immuno‐histochemical staining of tumor biopsies; assay type: in vivo, human; settings: pre‐ vs on‐treatment (days 15‐22), HCC and salivary gland tumor, 30‐mg/d cohort
Summary of the method: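 Optional pretreatment and on-treatment (days 15–22) tumor biopsies from 2 patients in the 30-mg/d cohort (HCC and salivary gland tumor). Paraffin-embedded sections were immunostained per antibody (pS6RP, p4EBP1, pAKT, Ki-67) or TUNEL-labelled, then scored by quantitative image analysis.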

[3] = test system: patients with advanced solid tumors or multiple myeloma; assay: phase 1 dose escalation: preliminary efficacy; assay type: in vivo, human
Summary of the method: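 Single dose on day −1, then oral daily dosing after a ≥6-h fast in 28-day cycles until progression. Tumors were imaged by CT or MRI. Response was scored by RECIST 1.1, international uniform criteria for myeloma, or revised high-grade glioma criteria. Evaluable patients were eligible, completed ≥1 cycle, and had baseline plus ≥1 postbaseline assessment. Disease control rate was given with a 90% confidence interval.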

[4] = plasma pharmacokinetics in patients; assay type: in vivo, human
pAKT = assay: blood biomarker analysis by flow cytometry and PK/PD modeling; assay type: in vivo, human; settings: for EC50: Homo sapiens, read-out: EC50 for pAKT inhibition
[5] = 30‐, 45‐, and 60‐mg dose levels, 3 hours on treatment

CO[C@H]1CC[C@H](N2C(=O)CNc3ncc(-c4ccc(C(C)(C)O)nc4)nc32)CC1 [CC‐223]
activity against solid tumor lines [1]: active
p4EBP1 inhibition in blood cells (p4EBP1; [5]): > 40%
EC50 (p4EBP1; Homo sapiens, T-cell, read-out: EC50 for p4EBP1 inhibition): 0.113 µg/mL (≈ 0.284 µM)
single‐agent activity in xenograft model [2]: single‐agent activity
pS6RP inhibition in blood cells (pS6RP; [5]): > 70%
EC50 (pS6RP; B-cell): 0.0203 µg/mL (≈ 0.0511 µM)
EC50 (pS6RP; Monocyte): 0.174 µg/mL (≈ 0.438 µM)
Ki67 staining in tumor biopsies (Ki67): Significant inhibition
complete response ([3]; 20 patients evaluable for efficacy): No patient had a complete response
patients with stable disease ([3]; across ≥15 mg/d cohorts): 8 patients
patients with progressive disease ([3]; best response): 12 patients
duration of partial response / disease control ([3]; breast cancer patient with PR, 30‐mg/d cohort): 220 days
disease control duration ([3]; breast cancer patient with SD): 168 days
partial response rate ([3]; breast cancer patient, 30‐mg/d cohort): 3.6%
patients with reduction in target lesions ([3]; in addition to the PR): 5 patients
patients with SD >100 days ([3]; in vivo): 5 patients
patients with disease control durations of >100 days ([3]; in vivo): Six
best overall response rate per investigator ([3]; safety population): 3.6%
disease control rate ([3]; safety population): 32% and 32.1%
stable disease rate ([3]; safety population): 29%
dose dependence of Cmax and AUC from time 0 to infinity ([4]; 30‐ to 60‐mg dose range, single or multiple doses): dose‐proportional
half-life ([4]; human, plasma, oral): 4.86 to 5.64 h
ratio of AUC0‐24 between day 15 and day 1 ([4]; multiple dosing): ≤ 22%
pAKT inhibition in blood cells (pAKT; [5]): > 48%
EC50 (pAKT; B-cell): 0.0504 µg/mL (≈ 0.127 µM)
EC50 (pAKT; Monocyte): 0.085 µg/mL (≈ 0.214 µM)
